Source: PubChem
Only some compounds are listed: those with a hit (about 3.7% of all), similar ones and a draw of the others.
DENV2 CPE = inhibitors of DENV2 cytopathic effect; DENV2-infected cells, cytopathic effect rescue, plate reader; AID 651640; CPE inhibition, % at 9.99 µM; actives 1.7% (n = 350,000); in the data active = CPE inhibition above about 20%, passing the limit was not always enough; inconclusive = no clear call, values can overlap the other calls; tested in BHK-21 cells
E-sel inducer = E-selectin induction on HUVECs; actives 0.37% (n = 260,000); activation, % at 7.58 µM; HUVEC E-selectin immunofluorescence imaging; normalized: neutral wells 0, TNF-alpha wells 100; AID 686992;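 active = mean E-selectin-positive cell signal at least 10% of the positive control, reached in at least 60% of replicates, without over 20% cell loss; inconclusive = no rule given, readout overlaps actives, possibly toxicity-flagged; inactive = the rest, including those meeting only one limit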
Target sequence (P16581 whole entry, looked up): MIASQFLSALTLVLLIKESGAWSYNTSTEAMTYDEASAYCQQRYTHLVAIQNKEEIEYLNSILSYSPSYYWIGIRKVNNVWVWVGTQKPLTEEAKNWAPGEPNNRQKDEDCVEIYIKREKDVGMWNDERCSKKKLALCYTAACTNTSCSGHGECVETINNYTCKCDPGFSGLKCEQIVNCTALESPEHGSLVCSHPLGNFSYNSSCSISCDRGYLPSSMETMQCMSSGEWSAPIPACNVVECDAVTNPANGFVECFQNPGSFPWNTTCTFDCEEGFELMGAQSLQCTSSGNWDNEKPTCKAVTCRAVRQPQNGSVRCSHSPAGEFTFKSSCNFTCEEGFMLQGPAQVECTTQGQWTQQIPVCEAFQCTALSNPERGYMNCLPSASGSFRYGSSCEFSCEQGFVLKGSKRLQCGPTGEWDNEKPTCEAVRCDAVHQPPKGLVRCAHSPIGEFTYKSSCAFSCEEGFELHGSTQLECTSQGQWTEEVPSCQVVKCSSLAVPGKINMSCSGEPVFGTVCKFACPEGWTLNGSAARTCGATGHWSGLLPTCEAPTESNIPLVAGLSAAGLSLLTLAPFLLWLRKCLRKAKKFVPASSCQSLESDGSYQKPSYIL
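System: HUVEC / Compound: single concentration / Signal: immunofluorescence imaging / Read-out: percent E-selectin-positive cells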
ERAP1 inh = ERAP1 (human) enzyme inhibition | Q9NZ08 | recombinant ERAP1, Leu-AMC fluorescence, 60 min | inhibition, % at 10.7 µM | actives 0.15% (n = 340,000);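 active = mean replicate inhibition of at least 30%, or all replicates individually reaching that 30% level; inactive = mean below 30% and not every replicate reaching it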
FGF22 binding = FGF22 (human) thermal shift binding. Q9HCT0. AID 651658. activity (Tm shift, normalised), % at 9.99 µM. actives 1.5% (n = 340,000). recombinant FGF22 thermal shift, SYPRO orange fluorescence; percent of sucrose octasulfate shift, DMSO zero;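 active = mean Tm shift, scaled 0 neutral to 100 positive control, at about 1.3% or above, every replicate too, limit read from the data; inconclusive = no clear call, values can overlap the other calls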
F508del corr = correctors of CFTR F508del function in bronchial epithelial cells; activity (quench increase), % at 7.58 µM; AID 720511; actives 0.36% (n = 350,000); CFBE cells, YFP halide quenching; stimulated with forskolin plus potentiator P3; % fluorescence drop versus neutral controls;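 active = mean added fluorescence quench of at least 8% versus neutral control, with both replicates also reaching 8%; inconclusive = only one of the mean or replicate conditions met; inactive = mean below 8% and not both replicates reaching 8%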;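 note: cells transiently co-express mutant CFTR-F508del with the halide-sensitive YFP; corrector assay measuring rescue of mutant channel to the surface after 24 h compound exposure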
Of the large screens only hits and unclear results are named; the others gave an inactive call; ! = repeats disagree.

O=C(NC(=S)Nc1ccc(Br)c(Cl)c1)C1CC1	none (no result: E-sel inducer)
Cc1ccc(S(=O)(=O)Nc2cccc3c2O[C@H](CN(C)C(=O)NC(C)C)[C@@H](C)CN([C@H](C)CO)C3=O)cc1	none
C[C@H](O)C#Cc1ccc([C@H]2[C@@H](CO)N3CCCCN(C(=O)c4ccc(F)cc4)C[C@@H]23)cc1	DENV2 CPE 33
CC(=O)N1CCN(C(=O)COC(=O)COc2c(C)cc(C)cc2C)CC1	DENV2 CPE 83.7
COc1cc(F)ccc1-c1cc(C(=O)NCc2cccs2)[nH]n1	none
O=C(CN1C(=O)C(=O)c2ccccc21)OCN1C(=O)c2ccccc2C1=O	FGF22 binding 43 (no result: E-sel inducer)
CCCN1C[C@@H](C)[C@H](OC)CN(C)C(=O)c2ccc(NC(=O)c3cccc(F)c3)cc2OC[C@@H]1C	none
C[C@H]1CN([C@@H](C)CO)S(=O)(=O)c2ccc(/C=C/c3ccccc3)cc2O[C@@H]1CN(C)C(=O)NC1CCCCC1	none (no result: E-sel inducer)
COc1ccc(-c2ccc(C3[C@@H]4CN(S(=O)(=O)c5ccccc5C)C[C@H]3N4)cc2)cc1 (stereo partly specified)	DENV2 CPE 31! (no result: ERAP1 inh)
CO[C@@H]1CN(C)C(=O)c2cc(NC(=O)c3cnccn3)ccc2OC[C@H](C)N(CC2CC2)C[C@@H]1C	none
CNc1cc(-c2ccc(O)cc2C)ncn1	DENV2 CPE 29
COc1ccccc1NC(=O)COC(=O)CN1C(=O)C(=O)c2ccccc21	none (no result: E-sel inducer)
OCCCc1cn(CC2CCCCC2)nn1	DENV2 CPE 48
O=[N+]([O-])c1cccc2c(S(=O)(=O)N3CCOCC3)cccc12	none (no result: ERAP1 inh)
O=C(N[C@@H]1C=C[C@@H](CC(=O)N2CCc3ccccc3C2)O[C@H]1CO)C1CCC1	none
CC(=O)n1cc([C@H]2C=C(C(=O)N3CCN(Cc4ccc5c(c4)OCO5)CC3)O[C@@H](OCc3ccc(CO)cc3)C2)c2ccccc21	DENV2 CPE 24
COc1ccc(CNCC(=O)Nc2cc(C)nn2-c2nc(C)cc(C)n2)cc1OC	FGF22 binding 44
CCN(C[C@H]1[C@H](c2ccccc2)[C@H](CO)N1C(C)=O)C(=O)NC(C)C	DENV2 CPE 27
Cc1ccccc1-c1cnc2c(c1)C(=O)N([C@H](C)CO)C[C@@H](C)[C@H](CN(C)Cc1ccncc1)O2	none
Cc1nn(C)c2c1NC(=O)CS2	FGF22 binding 43
O=C(O)Cn1cnc2sc3c(c2c1=O)CCCC3	none (no result: E-sel inducer)
Cc1ccc(N=C2NC(=O)/C(=C\c3cccs3)S2)cc1C	none (no result: E-sel inducer, F508del corr)
C[C@@H]1CCCCO[C@H](CN(C)Cc2ccc(C(F)(F)F)cc2)[C@@H](C)CN([C@@H](C)CO)C(=O)c2cc(NC(=O)c3ccccc3)ccc2O1	none
COC(=O)[C@@H]1[C@@H](CO)[C@@H]2Cn3c(ccc(-c4ccccc4F)c3=O)[C@@H]2N1C(=O)c1ccccn1	none (no result: F508del corr)
O=c1c2cc(-c3ccccc3)sc2nc2n1CCC2	FGF22 binding 44.1 (no result: E-sel inducer)
CC(C)OC(=O)N(C)C[C@@H]1OCc2cn(nn2)CCCC(=O)N([C@@H](C)CO)C[C@H]1C	DENV2 CPE 36!
C[C@@H]1CN([C@H](C)CO)C(=O)c2cc(NS(=O)(=O)c3cn(C)cn3)ccc2O[C@@H]1CN(C)C(=O)Nc1ccc2c(c1)OCO2	E-sel inducer 62
C[C@H](CO)N1C[C@H](C)[C@H](CN(C)C(=O)NC2CCCCC2)OCCCC[C@H](C)Oc2ccc(NC(=O)Nc3ccc(F)cc3)cc2C1=O	none (no result: E-sel inducer)
CN1c2ccc(-c3cccc(F)c3)cc2[C@H]2[C@H](CCN2C(=O)c2ccncc2)[C@H]1CO	none (no result: DENV2 CPE, ERAP1 inh, FGF22 binding)
C[C@H]1CCCCO[C@H](CN(C)C(=O)C2CCCCC2)[C@@H](C)CN([C@@H](C)CO)C(=O)c2cc(NS(=O)(=O)c3cn(C)cn3)ccc2O1	none
O=C(Cc1cccc(NC(=O)C2CCCN(C(=O)C3CCC3)C2)c1)Nc1ccc(C(=O)N2CCOCC2)cc1 (stereo unspecified)	DENV2 CPE 31.6
CCOCCCn1c(=NC(=O)c2ccco2)c(C(=O)OCC)cc2c(=O)n3cccc(C)c3nc21	ERAP1 inh 60 (no result: E-sel inducer)
Cc1ccc(-c2ccc3c(c2)O[C@@H](CN(C)C(=O)Nc2ccc(F)cc2)[C@@H](C)CN([C@@H](C)CO)S3(=O)=O)cc1	DENV2 CPE 30.4, F508del corr 8.5
Cn1c(CCC(=O)Nc2cc(S(C)(=O)=O)ccc2Cl)nc2cc(S(=O)(=O)N3CCOCC3)ccc21	ERAP1 inh 63
CCNC(=O)[C@H]1[C@H](CO)[C@H]2Cn3c(ccc(C4=CCCC4)c3=O)[C@@H]1N2C(=O)CC	none
COc1ccc(NC(=O)Nc2cccc3c2O[C@H](CN(C)C(=O)NC(C)C)[C@H](C)CN([C@@H](C)CO)C3=O)cc1	none
O=C1CCCc2c1cc(C(=O)O)c(=O)n2-c1ccccc1	FGF22 binding 43.2 (no result: E-sel inducer)
CCCCCCC[C@H](N)[C@H](O)C(=O)N(C)[C@@H](CCS(C)=O)C(=O)N[C@@H](Cc1ccc(O)cc1)C(=O)N[C@@H](Cc1ccc(O)cc1)C(=O)O (stereo partly specified)	ERAP1 inh 50
C[C@@H]1CN([C@@H](C)CO)C(=O)CCCn2cc(nn2)CO[C@H]1CN(C)C(=O)Nc1cccc(F)c1	DENV2 CPE 87!
COc1ccccc1NS(=O)(=O)c1cc(N=N/C(C(=O)Nc2ccc(Cl)cc2)=C(/C)O)ccc1C	F508del corr 11
O=C(Cc1cccnc1)N1[C@@H](CO)[C@@H]2c3ccccc3NC[C@@H]21	DENV2 CPE 24
C[C@H]1CCCCO[C@H](CN(C)S(=O)(=O)c2ccccc2)[C@@H](C)CN([C@@H](C)CO)C(=O)c2cc(NC(=O)Nc3ccc4c(c3)OCO4)ccc2O1	DENV2 CPE 60.8
CCN(C(=O)COC(=O)/C=C/c1c(C)nn(-c2ccccc2)c1C)c1c(N)n(Cc2ccccc2)c(=O)[nH]c1=O	F508del corr 10
Cc1nn(-c2cccc(C(=O)O)c2)c(C)c1[N+](=O)[O-]	FGF22 binding 44 (no result: E-sel inducer)
